According to ChEMBL document CHEMBL4266027, “Cyanobufalins: Cardioactive Toxins from Cyanobacterial Blooms” (J Nat Prod, 2018):

Assays:
SK-OV-3 = test: Cytotoxicity against human SKOV3 cells assessed as decrease in cell viability after 72 hrs by MTS assay; assay type: functional, cell-based; conditions: SK-OV-3, 72 h
Procedure, shortened: (§1)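 Cell proliferation assay using the MTS reagent. Compounds were tested as a dilution series, and EC50 values were derived from the concentration–response data.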

PANC-1 = test: Cytotoxicity against human PANC1 cells assessed as decrease in cell viability after 72 hrs by MTS assay; assay type: functional, cell-based; conditions: PANC-1, 72 h; procedure, shortened: as §1
HCT-116 = test: Cytotoxicity against human HCT116 cells assessed as decrease in cell viability after 72 hrs by MTS assay; assay type: functional, cell-based; conditions: HCT-116, 72 h; procedure, shortened: as §1
HepG2 = test: Cytotoxicity against human HepG2 cells assessed as decrease in cell viability after 72 hrs by MTS assay; assay type: functional, cell-based; conditions: HepG2, 72 h; procedure, shortened: as §1
DU-145 = test: Cytotoxicity against human DU145 cells assessed as decrease in cell viability after 72 hrs by MTS assay; assay type: functional, cell-based; conditions: DU-145, 72 h; procedure, shortened: as §1
HT-1080 = test: Cytotoxicity against human HT1080 cells assessed as decrease in cell viability after 72 hrs by MTS assay; assay type: functional, cell-based; conditions: HT-1080, 72 h; procedure, shortened: as §1
786-0 = test: Cytotoxicity against human 786-O cells assessed as decrease in cell viability after 72 hrs by MTS assay; assay type: functional, cell-based; conditions: 786-0, 72 h; procedure, shortened: as §1
Daudi = test: Cytotoxicity against human Daudi cells assessed as decrease in cell viability after 72 hrs by MTS assay; assay type: functional, cell-based; procedure, shortened: as §1
THP-1 = test: Cytotoxicity against human THP1 cells assessed as decrease in cell viability after 72 hrs by MTS assay; assay type: functional, cell-based; conditions: THP-1, 72 h; procedure, shortened: as §1
HeLa = test: Cytotoxicity against human HeLa cells assessed as decrease in cell viability after 72 hrs by MTS assay; assay type: functional, cell-based; procedure, shortened: as §1
MCF7 = test: Cytotoxicity against human MCF7 cells assessed as decrease in cell viability after 72 hrs by MTS assay; assay type: functional, cell-based; conditions: MCF7, 72 h; procedure, shortened: as §1
BXPC-3 = test: Cytotoxicity against human BxPC3 cells assessed as decrease in cell viability after 72 hrs by MTS assay; assay type: functional, cell-based; conditions: BXPC-3, 72 h; procedure, shortened: as §1
NCI-N87 = test: Cytotoxicity against human NCI-N87 cells assessed as decrease in cell viability after 72 hrs by MTS assay; assay type: functional, cell-based; conditions: NCI-N87, 72 h; procedure, shortened: as §1
A549 = test: Cytotoxicity against human A549 cells assessed as decrease in cell viability after 72 hrs by MTS assay; assay type: functional, cell-based; conditions: A549, 72 h; procedure, shortened: as §1
MV4-11 = test: Cytotoxicity against human MV411 cells assessed as decrease in cell viability after 72 hrs by MTS assay; assay type: functional, cell-based; conditions: MV4-11, 72 h; procedure, shortened: as §1
MDA-MB-468 = test: Cytotoxicity against human MDA-MB-468 cells assessed as decrease in cell viability after 72 hrs by MTS assay; assay type: functional, cell-based; conditions: MDA-MB-468, 72 h; procedure, shortened: as §1
MRC5 = test: Cytotoxicity against human MRC5 cells assessed as decrease in cell viability after 72 hrs by MTS assay; assay type: cell-based; conditions: MRC5, 72 h; procedure, shortened: as §1
H22 = test: Cytotoxicity against mouse H22 cells assessed as decrease in cell viability after 72 hrs by MTS assay; assay type: functional, cell-based; conditions: H22, 72 h; procedure, shortened: as §1
CCRF S-180 = test: Cytotoxicity against mouse S180 cells assessed as decrease in cell viability after 72 hrs by MTS assay; assay type: functional, cell-based; conditions: CCRF S-180, 72 h; procedure, shortened: as §1
Cardiac muscle cell [1] = test: Toxicity in human inducible pluripotent stem cell derived cardiomyocytes assessed as change in beating amplitude at 0.32 nM after 8 mins; assay type: cell-based; conditions: 0.00032 µM
Procedure, shortened: (§2)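 Human iPSC-derived cardiomyocytes (Cor.4U) were grown to stable beating cultures and monitored by impedance in real time with 20 s recordings. Compounds were given as a dilution series from 0.32 nM to 5 μM, dosed twice 24 h apart, with monitoring over 48 h. Beating amplitude was taken from each negative peak to the following positive peak and reported as % change.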

Cardiac muscle cell [2] = test: Toxicity in human inducible pluripotent stem cell derived cardiomyocytes assessed as change in beating amplitude at 0.32 nM after 33 mins; assay type: cell-based; conditions: 0.55 h, 0.00032 µM; procedure, shortened: as §2
Cardiac muscle cell [3] = test: Toxicity in human inducible pluripotent stem cell derived cardiomyocytes assessed as change in beating amplitude at 0.32 nM after 66 mins; assay type: cell-based; conditions: 1.1 h, 0.00032 µM; procedure, shortened: as §2
Cardiac muscle cell [4] = test: Toxicity in human inducible pluripotent stem cell derived cardiomyocytes assessed as change in beating amplitude at 0.32 nM after 12 hrs; assay type: cell-based; conditions: 0.00032 µM; procedure, shortened: as §2
Cardiac muscle cell [5] = test: Toxicity in human inducible pluripotent stem cell derived cardiomyocytes assessed as change in beating amplitude at 0.32 nM after 24 hrs; assay type: cell-based; conditions: 0.00032 µM; procedure, shortened: as §2
Cardiac muscle cell [6] = test: Toxicity in human inducible pluripotent stem cell derived cardiomyocytes assessed as change in beating amplitude at 0.32 nM after 36 hrs; assay type: cell-based; conditions: 0.00032 µM; procedure, shortened: as §2
Cardiac muscle cell [7] = test: Toxicity in human inducible pluripotent stem cell derived cardiomyocytes assessed as change in beating amplitude at 0.32 nM after 48 hrs; assay type: cell-based; conditions: 0.00032 µM; procedure, shortened: as §2
Cardiac muscle cell [8] = test: Toxicity in human inducible pluripotent stem cell derived cardiomyocytes assessed as change in beating amplitude at 1.6 nM after 33 mins; assay type: cell-based; conditions: 0.55 h, 0.0016 µM; procedure, shortened: as §2
Cardiac muscle cell [9] = test: Toxicity in human inducible pluripotent stem cell derived cardiomyocytes assessed as change in beating amplitude at 1.6 nM after 66 mins; assay type: cell-based; conditions: 1.1 h, 0.0016 µM; procedure, shortened: as §2
Cardiac muscle cell [10] = test: Toxicity in human inducible pluripotent stem cell derived cardiomyocytes assessed as change in beating amplitude at 1.6 nM after 12 hrs; assay type: cell-based; conditions: 0.0016 µM; procedure, shortened: as §2
Cardiac muscle cell [11] = test: Toxicity in human inducible pluripotent stem cell derived cardiomyocytes assessed as change in beating amplitude at 1.6 nM after 24 hrs; assay type: cell-based; conditions: 0.0016 µM; procedure, shortened: as §2
Cardiac muscle cell [12] = test: Toxicity in human inducible pluripotent stem cell derived cardiomyocytes assessed as change in beating amplitude at 1.6 nM after 36 hrs; assay type: cell-based; conditions: 0.0016 µM; procedure, shortened: as §2
Cardiac muscle cell [13] = test: Toxicity in human inducible pluripotent stem cell derived cardiomyocytes assessed as change in beating amplitude at 1.6 nM after 48 hrs; assay type: cell-based; conditions: 0.0016 µM; procedure, shortened: as §2
Cardiac muscle cell [14] = test: Toxicity in human inducible pluripotent stem cell derived cardiomyocytes assessed as change in beating amplitude at 8 nM after 33 mins; assay type: cell-based; conditions: 0.55 h, 0.008 µM; procedure, shortened: as §2
Cardiac muscle cell [15] = test: Toxicity in human inducible pluripotent stem cell derived cardiomyocytes assessed as change in beating amplitude at 8 nM after 4 hrs; assay type: cell-based; conditions: 0.008 µM
Procedure, shortened: (§3)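 Cor.4U hiPSC-derived cardiomyocytes grown to stable beating cultures, then monitored by impedance in RTCA Cardio plates with 20 s recordings. Compounds tested as a dilution series from 0.32 nM to 5 μM, dosed twice 24 h apart, followed over 48 h. Beating amplitude is taken from each negative peak to the next positive peak and reported as percent change.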

Cardiac muscle cell [16] = test: Toxicity in human inducible pluripotent stem cell derived cardiomyocytes assessed as change in beating amplitude at 8 nM after 24 hrs; assay type: cell-based; conditions: 0.008 µM; procedure, shortened: as §2
Cardiac muscle cell [17] = test: Toxicity in human inducible pluripotent stem cell derived cardiomyocytes assessed as change in beating amplitude at 40 nM after 66 mins; assay type: cell-based; conditions: 1.1 h, 0.04 µM; procedure, shortened: as §2
Cardiac muscle cell [18] = test: Toxicity in human inducible pluripotent stem cell derived cardiomyocytes assessed as change in beating amplitude at 1.6 nM after 8 mins; assay type: cell-based; conditions: 0.0016 µM; procedure, shortened: as §2
Cardiac muscle cell [19] = test: Toxicity in human inducible pluripotent stem cell derived cardiomyocytes assessed as change in beating amplitude at 8 nM after 8 mins; assay type: cell-based; conditions: 0.008 µM; procedure, shortened: as §3
Cardiac muscle cell [20] = test: Toxicity in human inducible pluripotent stem cell derived cardiomyocytes assessed as increase in beating amplitude at >= 40 nM up to 48 hrs; assay type: cell-based; procedure, shortened: as §3
Cardiac muscle cell [21] = test: Toxicity in human inducible pluripotent stem cell derived cardiomyocytes assessed as increase in beating amplitude at 8 nM up to 48 hrs; assay type: cell-based; conditions: 0.008 µM; procedure, shortened: as §3

SMILES: CC1(C)[C@@H](OC(N)=O)C=C[C@]2(C=O)[C@H]3CC[C@]4(C)[C@@H](c5ccc(=O)oc5)[C@@H](Cl)C[C@]4(O)C3=CC[C@@H]12
- EC50 (SK-OV-3): 6 nM
- EC50 (PANC-1): 2.1 nM
- EC50 (HCT-116): 6 nM
- EC50 (HepG2): 5.8 nM
- EC50 (DU-145): 5.2 nM
- EC50 (HT-1080): 5.4 nM
- EC50 (786-0): 2.3 nM
- EC50 (Daudi): 3.3 nM
- EC50 (THP-1): 4.3 nM
- EC50 (HeLa): 4.7 nM
- EC50 (MCF7): 15 nM
- EC50 (BXPC-3): 5.7 nM
- EC50 (NCI-N87): 5.8 nM
- EC50 (A549): 3.7 nM
- EC50 (MV4-11): 6.3 nM
- EC50 (MDA-MB-468): 7 nM
- EC50 (MRC5): 2.4 nM
- EC50 (H22): 4600 nM
- EC50 (CCRF S-180): > 20000 nM
- Activity (Cardiac muscle cell [1]): -2.7%
- Activity (Cardiac muscle cell [2]): 0.7%
- Activity (Cardiac muscle cell [3]): -1.9%
- Activity (Cardiac muscle cell [4]): 23%
- Activity (Cardiac muscle cell [5]): 30%
- Activity (Cardiac muscle cell [6]): 57%
- Activity (Cardiac muscle cell [7]): 30%
- Activity (Cardiac muscle cell [8]): -2.1%
- Activity (Cardiac muscle cell [9]): 2.6%
- Activity (Cardiac muscle cell [10]): 3.3%
- Activity (Cardiac muscle cell [11]): 2.8%
- Activity (Cardiac muscle cell [12]): 11%
- Activity (Cardiac muscle cell [13]): -20%
- Activity (Cardiac muscle cell [14]): 7.5%
- Activity (Cardiac muscle cell [15]): -19%
- Activity (Cardiac muscle cell [16]): -59%
- Activity (Cardiac muscle cell [17]): -94%
- Activity (Cardiac muscle cell [18]): -1.9%
- Activity (Cardiac muscle cell [19]): 3.9%
- Activity (Cardiac muscle cell [20]): Toxic
- Activity (Cardiac muscle cell [21]): Toxic
